# Measured values as given in publication PMC8926038 (Multiple sclerosis and related disorders, 2022).
# Counter-ions that a name gives are not always drawn.
# Legend:
# astrocytes = settings: in vitro pre-treatment, 25 μM, stimulation with IL1β; ref Galloway et al., 2017; cited from earlier work
# [1] = tested on: C3 secretion from inflammation-induced astrocytes; test: C3 secretion; assay type: cell-based, human
# In short: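 Primary human cortical astrocytes on PLL-coated plates; after 24 h, medium replaced with 50% v/v supernatant from resting or LPS (100 ng/ml) plus CD3/CD28 bead-stimulated PBMC, with test compound or matched DMSO. Screen run twice at single concentrations; titrations at 0–1000 nM (n = 3), IC50 from best-fit curves. Supernatant C3 by ELISA at 24 h, reported as % of stimulated DMSO after unstimulated subtraction.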
# [2] = doses over 400 mg/day; ref Utili et al., 1977; cited from earlier work
# [3] = tested on: secretome of inflammation-induced astrocytes; assay type: cell-based, human; settings: SOMAscan, n = 1; for secretion of "toxic astrocyte signature" biomarkers: normalized toxic vs resting astrocytes index
# [4] = tested on: human induced pluripotent stem cells (iPSCs)-differentiated astrocytes; settings: pretreatment, in the presence of inflammatory stimuli; ref Colombo et al., 2020; cited from earlier work
# [5] = inflammation-induced astrocytes
smiles,measurement,setting,value
"COC(=O)/C=C/C(=O)OC [DMF, dimethyl fumarate]",secretion of proinflammatory cytokines and oxidative stress,astrocytes,reduced
same,C3 secretion by astrocytes,[1]; library screen at 100 nM,not at 100 nM
same,C3 secretion by astrocytes,[1]; library screen at 10 μM,inhibited
O=C1CN(/N=C/c2ccc(-c3ccc([N+](=O)[O-])cc3)o2)C(O)=N1 [Dantrolene],hepatotoxicity,[2],serious hepatotoxicity
same,inhibition of secretion of C3,[1]; drug library screen,77.7%
CC(C)c1cc(-c2n[nH]c(=O)n2-c2ccc3c(ccn3C)c2)c(O)cc1O [Ganetespib],secretion of proteins from astrocytes not activated by inflammatory stimuli,[3],inhibited
same,"secretion of ""toxic astrocyte signature"" biomarkers",[3],strongly reduced secretion of all biomarkers
CO[C@H]1C[C@@H]2CC[C@@H](C)[C@@](O)(O2)C(=O)C(=O)N2CCCC[C@H]2C(=O)O[C@H]([C@H](C)C[C@@H]2CC[C@@H](O)[C@H](OC)C2)CC(=O)[C@H](C)/C=C(\C)[C@@H](O)[C@@H](OC)C(=O)[C@H](C)C[C@H](C)/C=C/C=C/C=C/1C [Rapamycin],"secretion of ""toxic astrocyte signature"" biomarkers",[3],did not have potent effect on secretion of most
same,"secretion of CCL20, TNFAIP6 and CFB",[3]; [5],elevated
same,secretion of CCL20 and CCL8,[3]; [5],increased
same,secretion of SERPINA3,[3]; [5],failed to inhibit
CCCCCCCCc1ccc(CCC(N)(CO)CO)cc1 [fingolimod],secretion of proinflammatory cytokines,[4],reduced
CCc1cc(/C(C)=N/OCc2ccc(C3CCCCC3)c(C(F)(F)F)c2)ccc1CN1CC(C(=O)O)C1 [siponimod],secretion of proinflammatory cytokines,[4],reduced
